# Source: PubChem BioAssay (Johns Hopkins Ion Channel Center)
# KCNQ1 pot – potentiators or activators of KCNQ1 channel, primary screen, cell-based, thallium flux, high-throughput. Potassium voltage-gated channel subfamily KQT member 1 (Homo sapiens), P51787. CHO-K1 KCNQ1, thallium flux FluxOR fluorescence; hits give high values. B-score at 10 µM. 310,000 tested, 0.35% active;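 active = fluorescence ratio B-score, a plate-corrected score, at least three library SD, with initial intensity B-score within 5 SD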
#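 System: Stable KCNQ1 CHO-K1 line | Incubation: 90 min dye loading and 20 min compound exposure, both at room temperature | Measure: Ratio B score | Medium: Assay buffer for compound exposure, DMSO matched across wells | Compound dosing: Single-concentration screen | Probe or stimulus: K+/Tl+ depolarizing stimulus | Measured by: Kinetic FluxOR fluorescence, 10 s baseline plus 110 s post-stimulus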
# hERG protect – hERG rescue from dofetilide block, primary screen, cell-based, CHO-hERG, FluxOR thallium flux, dofetilide IC70 | AID 1511, 2009 | 310,000 tested, 0.51% active | dofetilide IC70 present | activation (rescue from dofetilide block), less the hit threshold, % at 10 µM | Voltage-gated inwardly rectifying potassium channel KCNH2 (Homo sapiens), Q12809;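 active = activation above the mean of controls blocked by dofetilide plus 5 SD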;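 also: thallium influx through hERG after potassium depolarization seen as dye fluorescence rise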
# KCNK9 block – KCNK9 potassium channel inhibitors, primary screen, HEK293 cells, thallium flux | Potassium channel subfamily K member 9 (Homo sapiens), Q9NPC2 | FluxOR thallium flux fluorescence; hits give low values | B-score at 10 µM | 310,000 tested, 1.2% active | AID 488922, 2010;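 active = ratio B-score over 3 SD below the library mean, with starting fluorescence within 5 SD of its mean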;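 also: negative B-score means less thallium flux so channel inhibition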
# KCNQ1 inh – inhibitors of human KCNQ1 channel, primary screen, cell-based, thallium flux, high-throughput; Potassium voltage-gated channel subfamily KQT member 1 (Homo sapiens), P51787; CHO-K1 KCNQ1, FluxOR thallium flux fluorescence; hits give high values; B-score at 10 µM; 310,000 tested, 1.3% active;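 active = compounds whose thallium flux B-score, printed positive for inhibition, exceeds three library SD while starting fluorescence stays within three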;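 also: channel opened by potassium depolarization with thallium stimulus after 20 min compound exposure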
# Kir21 block – inhibitors of mouse Kir2.1 inward-rectifier potassium channel; 310,000 tested, 0.85% active; Inward rectifier potassium channel 2 (Mus musculus), P35561; AID 1672, 2009; B-score at 10 µM; HEK293-Kir2.1, FluxOR thallium flux fluorescence; hits give low values;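 active = fluorescence ratio B-score at or below minus 3 SD of library scores, with starting-brightness B-score within 2 SD, cut at about -4.2 in these data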;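 also: channel flux triggered by added potassium and thallium sulfate stimulus; B-score of peak minus minimum fluorescence over baseline after thallium stimulus; more negative B-score means stronger Kir2.1 block with less thallium influx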
# KCNK3 inh – human KCNK3 channel inhibitors, primary screen, CHO cells, FluxOR thallium flux, B-score. Potassium channel subfamily K member 3 (Homo sapiens), O14649. FluxOR fluorescence; hits give low values. B-score at 10 µM. 340,000 tested, 0.84% active. AID 602410, 2012;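 active = B-score under library mean minus 4 SD, starting fluorescence ratio at most library mean plus 5 SD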;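 also: more negative B-score means stronger inhibition of thallium flux through KCNK3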
# Target sequence (O14649 whole entry, looked up): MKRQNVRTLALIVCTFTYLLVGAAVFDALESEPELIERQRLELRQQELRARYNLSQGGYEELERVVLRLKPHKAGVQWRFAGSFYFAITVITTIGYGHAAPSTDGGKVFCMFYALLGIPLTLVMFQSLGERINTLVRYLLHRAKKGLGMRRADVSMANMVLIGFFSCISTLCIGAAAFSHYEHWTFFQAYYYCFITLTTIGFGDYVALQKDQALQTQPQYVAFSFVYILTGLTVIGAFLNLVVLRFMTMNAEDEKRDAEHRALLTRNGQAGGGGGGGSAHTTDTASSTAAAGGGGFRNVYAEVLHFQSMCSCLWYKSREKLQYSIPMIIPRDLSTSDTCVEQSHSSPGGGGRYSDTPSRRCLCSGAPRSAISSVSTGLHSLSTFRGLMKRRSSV
# KCNK9 inh conf – KCNK9 potassium channel inhibitors, confirmation, HEK293 cells, thallium flux, duplicate. inhibition, % at 10 µM. AID 492992, 2010. 4,900 tested, 43% active. shares compounds with KCNK9 block. FluxOR thallium flux fluorescence;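 active = thallium signal inhibited by more than 5 SD of the compound-free buffer control wells, on both duplicate plates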;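 also: 0% = assay buffer control wells without compound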
# Kir2-1 spec – mouse Kir2.1 channel inhibition, confirmation, selectivity assay for KCNK9 modulator project, cell-based, HEK293, thallium flux. shares compounds with KCNK9 block. Kir2.1 cells, FluxOR thallium flux fluorescence. inhibition, % at 10 µM. 4,900 tested, 4% active. AID 492993, 2010;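 active = thallium signal drop more than 5 SD beyond the mean of the no-compound control wells, seen in both duplicate plates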;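 also: signal is fluorescence rise after thallium addition divided by baseline fluorescence; plate controls were assay buffer only for no effect and full block by chlorpromazine control for full effect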
# KCNK9 uninduced – thallium flux in non-induced HEK293 cells, confirmation, counter-screen for KCNK9 inhibitor project, cell-based, second counter screen, non-induced KCNK9-HEK293; shares compounds with KCNK9 block; FluxOR thallium flux; inhibition, % at 10 µM; 4,900 tested, 40% active; AID 492997, 2010;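 active = thallium signal drop beyond 5 SD of the untreated control mean, on both duplicate plates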;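 also: plate controls were buffer only IC0 wells for no effect and SID17386958 at its maximal inhibitory level for full effect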
# * = called active by the depositor; i = inactive; / = no result shown. Hits are enriched below; roughly 3.8% of the tested compounds scored in any of these assays.
SMILES,KCNQ1 pot,hERG protect,KCNK9 block,KCNQ1 inh,Kir21 block,KCNK3 inh,KCNK9 inh conf,Kir2-1 spec,KCNK9 uninduced
Cc1ccc(C(=O)Nc2ccccc2C(=O)NCc2ccco2)cc1S(=O)(=O)N1CCCCC1,i,-30,i,i,-0.55,i,i,i,i
O=C(NCc1ccccc1)C1=C[C@H](C2CCCCC2)C[C@H](OCCCCO)O1,i,-7,i,i,-0.55,i,i,i,i
Cc1cc(Cl)ccc1C(=O)C1CCCN(C(=O)c2ccoc2)C1 (centres undefined),i,-6,i,i,0.3,i,i,i,i
CCN(CC(=O)Nc1c(F)cccc1F)C(=O)CSc1ccc(F)cc1,i,-7,i,i,1.7,i,/,/,/
Cc1ccc(SCCNC(=S)Nc2cc(C)ccc2C)cc1,i,-11,i,i,-2.2,i,/,/,/
COc1cccc(OCCOCCOc2ccc(C)cc2[N+](=O)[O-])c1,i,-10,i,i,0.02,i,i,i,i
COc1ccccc1OCCOCCOc1ccccc1Cl,i,-2,i,i,0.14,i,i,i,i
CCCN(CC(=O)Nc1ccccc1C)C(=O)c1cnc(C)cn1,/,/,/,/,/,i,/,/,/
CC(C)Oc1ccc(S(=O)(=O)N2CCOCC2)cc1NC(=O)c1cc([N+](=O)[O-])ccc1N1CCOCC1,i,-17,i,i,0.62,i,/,/,/
CCN1C(=O)/C(=C\c2nc3ccccc3c(=O)n2CC)c2ccccc21,i,-15,i,i,0.07,i,i,i,i
COc1ccccc1OCc1nc(-c2cccc([N+](=O)[O-])c2)no1,i,-4,i,i,2.6,i,/,/,/
O=C(NNC(=O)c1cc2ccccc2cc1O)NC1CCCCC1,i,-8,i,i,0.01,i,/,/,/
Cc1ccc(-c2cccc(C(=O)NCCc3ccccc3)n2)c2ccccc12,i,-12,-17*,i,1.2,i,76%*,i,32%*
Cc1c(-n2c(SC(C)C(=O)NC(N)=O)nc3ccccc3c2=O)c(=O)n(-c2ccccc2)n1C (centres undefined),i,-8,i,i,-0.14,i,/,/,/
COc1ccccc1CN1C[C@@H]2C[C@@H](c3ccccc3C)N3CCC[C@@]23C1=O,i,-8,i,i,0.73,i,i,i,i
CNS(=O)(=O)c1cccc(C(=O)OCc2cc(=O)n3cc(Br)ccc3n2)c1,i,-14,i,i,0.36,i,/,/,/
N#Cc1c(N2CCN(C(=O)c3ccccc3)CC2)nc(-c2ccccc2)c2c1CCCC2,i,-7,i,i,1.3,i,i,i,i
Cc1sc(-c2ccncc2)nc1OC(=O)c1ccc(F)cc1F,i,-3,i,i,-1.5,i,/,/,/
